SKN-1 block = suppressors of acrylamide-induced Pgst-4::GFP reporter in worms, primary screen, SKN-1 inhibitor project, whole organism, uHTS, GFP/RFP fluorescence ratio, strain VP596; C. elegans VP596 Pgst-4::GFP/RFP ratio, 24 h; 360,000 compounds, 0.49% hits; AID 624304, 2012; inhibition, % at 21.8 µM;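 active means interference check ratio from 0.5 to 1.5 plus GFP to RFP signal ratio inhibition reaching or exceeding a fixed threshold, cut at about 30% in these data, passing the limit was not always enough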
NR1D1 modulator = modulators of Rev-erb alpha DNA binding, primary screen, biochemical, FITC-DNA, fluorescence polarization, uHTS. Rev-erbα–FITC-DNA binding, 90 min. AID 1259318, 2017. 370,000 compounds, 0.79% hits. activity, % at 10 µM. Nuclear receptor subfamily 1 group D member 1 (Homo sapiens), P20393;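 active means activity above about 14%, limit read from the data; passing the limit was not always enough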;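 further: 0% = DMSO wells with 35 nM protein and 100% = DMSO wells with 750 nM protein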
NR2E3 ag-1 = inhibitors of NR2E3-RetCOR corepressor binding, primary screen, NR2E3 agonist project, biochemical, TR-FRET, GST-NR2E3, biotin-RetCOR; 1536-well; AID 2300, 2010; 320,000 compounds, 0.12% hits; inhibition of corepressor binding, % at 4.78 µM;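 active means percent inhibition above the cutoff of mean plus 3 SD of all tested compounds, set per screening campaign, cut at about 20% in these data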;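 further: 0% = DMSO wells and 100% = biotin wells as full block of FRET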
Target sequence (Q9Y5X4 whole entry, looked up): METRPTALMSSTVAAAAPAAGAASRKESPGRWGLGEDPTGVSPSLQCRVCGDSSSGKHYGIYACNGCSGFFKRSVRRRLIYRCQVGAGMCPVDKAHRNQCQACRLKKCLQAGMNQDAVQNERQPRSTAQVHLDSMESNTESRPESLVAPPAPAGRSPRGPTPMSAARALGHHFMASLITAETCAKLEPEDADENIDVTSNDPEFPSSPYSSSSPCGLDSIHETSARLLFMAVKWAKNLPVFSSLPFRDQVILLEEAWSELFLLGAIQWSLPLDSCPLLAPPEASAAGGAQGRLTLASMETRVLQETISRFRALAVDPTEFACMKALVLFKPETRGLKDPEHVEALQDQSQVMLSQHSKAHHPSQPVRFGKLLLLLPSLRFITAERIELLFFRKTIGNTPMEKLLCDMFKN
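Assay system: NR2E3–RetCOR corepressor complex. Quantity: 1.35 nM GST-NR2E3. Buffer or medium: pH 7.5 Tris-based buffer. Reagent: biotinylated RetCOR corepressor at 7 nM final. Schedule: 5 h at 4 °C. Detection: TR-FRET, emission read at 617 and 671 nm. Replicates: one well per compound, singlicate testing.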
PG9 Ab binder = binders of HIV-1 gp120 antibody PG9, primary screen, biochemical, TR-FRET; inhibition, % at 6.7 µM; AID 624416, 2012; TR-FRET gp120-PG9 antibody binding; 360,000 compounds, 0.43% hits; in the data active means inhibition above about 8.5%
NR2E3 ag-2 = NR2E3 agonists in two-hybrid cells, primary screen, cell-based, luminescence, CHO-S, Gal4-NCOR/VP16-NR2E3; Photoreceptor-specific nuclear receptor (Homo sapiens), Q9Y5X4; luciferase; inhibition of corepressor binding, % at 3.98 µM; 360,000 compounds, 0.35% hits;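 active means inhibition above the mean of all tested compounds plus 3 SD, cut at about 70% in these data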;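 further: 0% = DMSO with NR2E3 transfected cells and 100% = cells lacking NR2E3 construct; higher means lower luciferase signal from less NR2E3 corepressor binding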
MT1-MMP act inh = blockers of MT1-MMP proenzyme processing, primary screen, HT1080 RFP-PRO-GFP cells, GFP/RFP fluorescence | Matrix metalloproteinase-14 (Homo sapiens), P50281 | GFP/RFP ratio fluorescence, overnight; percent of plate control window, DMSO zero | GFP/RFP ratio change, % at 20 µM | 360,000 compounds, 0.061% hits | AID 651647, 2012;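 active means GFP/RFP ratio change of at least 30% with cell ATP level not reduced by more than half and red fluorescence within 50% of control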
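Assay system: HT1080 RFP-PRO-GFP cells. Benchmarks: DMSO vehicle wells and RFP-L50D-GFP reporter cell wells. Times: overnight cell settling, then overnight compound exposure, 37 °C, 5% CO2. Compound: 20 µM single dose, 1% DMSO. Read-out basis: GFP/RFP fluorescence ratio.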
Starred values were filed as active, the others as inactive; x = no result shown. Rows were chosen to be rich in hits. Some 1.9% of all compounds tested hit in one or more screens of this group.

SMILES	SKN-1 block	NR1D1 modulator	NR2E3 ag-1	PG9 Ab binder	NR2E3 ag-2	MT1-MMP act inh
Cc1ccc(OCc2nnc(SCC(=O)Nc3ccccc3-c3ccccc3)n2Cc2ccco2)cc1	x	0.9	x	x	x	x
CCCOc1ccc2oc(=O)c3c(c2c1)CCCN3C(=O)CN1CCN(C(=O)c2ccco2)CC1	x	x	-1.4	x	x	x
COC(=O)[C@]1(CC(C)C)NC=C(C(=O)c2ccccc2)[C@@H]1c1cccc(C(F)(F)F)c1	x	-11.4	x	-1.1	x	x
O=C(O)c1cc2ccccc2c(N=Nc2cccnc2)c1O	38.5*	x	-5.1	x	-30.5	2.0
Cc1cccn2c(=O)c(C=Nc3ccccc3)c(NCc3ccco3)nc12	40.8*	x	2.1	x	-12.4	-8.6
COc1ccc(C2CC(=O)C(c3ccc(C(N)=O)cc3)=CN2Cc2ccccc2)cc1 (stereo not given)	x	2.8	x	-0.8	x	x
Cc1ccc(-c2nc3cccnc3o2)cc1NC(=O)COc1ccc(C(C)(C)C)cc1	43.0*	-2.8	-2.3	-4.4	-128.1	4.0
Cc1ccc(C2=NN(S(C)(=O)=O)C(c3ccc4c(c3)OCO4)C2)cc1 (stereo not given)	38.2*	1.4	-1.0	-1.8	-83.4	4.8
COc1cccc(-c2ccc3c(c2)O[C@@H](CN(C)C(=O)C2CCOCC2)[C@H](C)CN([C@H](C)CO)S3(=O)=O)c1	-12.1	-2.7	x	2.0	-10.3	0.2
CC(C)CC(C(=O)Oc1ccc2c3c(c(=O)oc2c1)CCC3)N1C(=O)c2ccccc2C1=O (stereo not given)	35.3*	-0.8	x	-2.3	9.2	0.3
CC1(C)C(=Cc2ccccc2)C(=O)c2ccccc21	40.6*	-9.6	x	0.1	-33.9	0.0
COCc1cc(N2CCN(C(=O)OC(C)(C)C)C[C@H]2C)ccc1N1CC[C@@H](O)C1	x	-0.7	x	2.3	x	x
O=C(Nc1cccc(Cl)c1)c1cc(-c2ccco2)on1	39.1*	6.5	2.6	-1.3	-16.7	1.2
CN(C)c1ccc(N=Nc2nc3ccccc3n2C)cc1	62.3*	3.9	-7.9	-36.6	32.1	19.7
COC(=O)C1=C(C)N(C)C(=NCc2ccc(OC)cc2)NC1c1ccc(C(F)(F)F)cc1 (stereo not given)	x	7.0	x	2.2	x	x
CC(CCC(C)C(C)(C)C)[C@@H]1CC[C@H]2C3C[C@H](OS(O)(=S)=S)[C@H]4C[C@H](OS(O)(=S)=S)[C@@H](OS(O)(=S)=S)C[C@]4(C)[C@H]3CC[C@]12C (stereo not given in full) (tested in a mixture with another compound)	12.9	x	x	x	74.9*	12.7
O=C(CC1CCCC1)N[C@H](C(=O)N1CCC[C@H]1C(=O)NC1CCCC1)C1CCCCC1	x	-2.1	x	0.4	x	x
Clc1ccsc1-c1ccc2ccccc2n1	89.7*	3.5	4.4	-0.8	-2.6	-5.1
O=C(O)c1cc(O)c2c(c1)[C@@H]([C@H]1c3cc(C(=O)O)cc(O)c3C(=O)c3c(O[C@H]4O[C@H](CO)[C@@H](O)[C@H](O)[C@H]4O)cccc31)c1cccc(O[C@H]3O[C@H](CO)[C@@H](O)[C@H](O)[C@H]3O)c1C2=O	x	-36.3	x	x	x	x
CC(C)Cn1c(N)c(C(=O)CSc2nnnn2C)c(=O)n(C)c1=O	43.4*	-3.4	0.5	-0.4	-3.5	3.7
COc1ccc(N2CCN(CCCNC(=O)Cn3c(=O)c4cccn4c4c(C)ccnc43)CC2)cc1	x	-2.9	x	x	x	x
CC1CCN(CCCn2c(=S)[nH]c3c(sc4ccc([N+](=O)[O-])cc43)c2=O)CC1	0.2	-2.8	-1.6	0.9	-10.3	2.9
CC(C)(C)n1nc(C2CC2)c(Br)c1NC(=O)c1ccc(Cl)cc1	x	-12.5	x	-0.5	x	x
COC(=O)CSc1nnc(SCc2ccc(OC)cc2)s1	39.3*	-6.4	-2.3	0.0	11.4	2.4
C=CCN1C(=O)c2n[nH]c(C)c2C1c1ccc(C)cc1 (stereo not given)	x	-1.5	x	-0.4	x	x
SMILES	SKN-1 block	NR1D1 modulator	NR2E3 ag-1	PG9 Ab binder	NR2E3 ag-2	MT1-MMP act inh
COCCCn1c(=O)/c(=C\c2ccccc2OC(F)F)s/c1=C(/C#N)C(N)=O	-3.6	2.3	-1.6	-2.1	21.7	-13.7
O=C(/C(C=Nc1ccc(Br)cc1)=C(/O)c1ccco1)C(F)(F)F	74.0*	2.5	3.1	-0.2	-153.7	-12.4
O=C(CCC(=O)OCC(=O)c1ccc(-c2ccccc2)cc1)Nc1cccc(Cl)c1	14.1	4.6	1.6	9.0*	6.2	-2.7
O=C(Nc1ccc(F)cc1)OCc1cn(Cc2ccc(F)cc2)nn1	x	11.5	x	x	x	x
CCCCN1C(=O)C(CC(=O)NCCN2CCOCC2)CC(C(=O)N(C(C)C)C(C)C)=C1C (stereo not given)	-14.4	-1.9	x	-2.4	-6.6	1.8
CC(=O)c1c(C)[nH]c(C(=O)OCC(=O)N2CCN(S(=O)(=O)c3ccc(C)cc3)CC2)c1C	-2.3	2.4	0.6	1.0	23.4	-0.5
O=C(Oc1ccc(OC(=O)c2ccco2)c(S(=O)(=O)c2ccc(Br)cc2)c1)c1ccco1	36.4*	x	-2.4	x	2.4	6.5
CCN1C(=O)N(C(C)=O)[C@H]2C[C@H](C(=O)N3CCCC3)[C@H](C)[C@H](c3ccccc3)C[C@H]21	x	-1.4	x	-0.2	x	x
C(=N\N1CCN(Cc2ccccc2)CC1)/c1ccccc1	-2.1	1.6	-6.4	-1.0	-7.4	0.0
O=S1(=O)N[C@H](Cc2ccccc2)COc2cccc(N3CCCCC3)c21	x	2.0	x	-0.3	x	x
COc1cc2c(cc1NC(=O)c1cccnc1)CCCC2	37.8*	3.3	-1.5	0.5	-34.0	-6.6
FCCCOc1ccc(-c2ccnc(-c3ccccc3)n2)cc1	57.0*	-0.9	-3.0	0.3	-68.8	8.9
OC(c1ccc(F)c(F)c1)c1nc(-c2cnc3ccccc3c2)cs1 (stereo not given)	-0.2	-2.3	x	-1.8	-82.2	-2.6
O=C(CSc1nc2ccccc2c2nc3ccccc3n12)NCc1ccco1	47.8*	-9.9	0.5	2.4	-8.5	-1.5
Cc1ccc(C(=O)n2nc(-c3cccnc3)nc2N)cc1	37.1*	-6.4	-1.6	0.0	-9.1	2.1

Source: PubChem BioAssay (several laboratories)
